Source: the RNAGym collection of RNA variant scans (doi:10.1126/science.aae0568)
Fewer inactive variants are shown than the library holds.

B1: tRNA (parent)
chain: GUUCCGUUGGCGUAAUGGUAACGCGUCUCCCUCCUAAGGAGAAGACUGCGGGUUCGAGUCCCGUACGGAACG

Variants of: B1
Assay: yeast fitness relative to wild type (ratio to wild type); higher = fitter; tRNA-Arg(CCU), competitive growth, 37 C, YPD
In short: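 Variants of the tRNA-Arg(CCU) gene were chemically synthesised with a 3% per-site mutation rate across 69 sites and placed at the native genomic locus in Saccharomyces cerevisiae. Six parallel replicates of the pooled strains were competed in YPD at 37°C for 24 hours, and gene amplicons from the start and end populations were read by 100-nucleotide paired-end sequencing. Darwinian fitness relative to wild type was derived from changes in genotype frequencies. Genotypes required ≥ 100 starting reads, and estimates < 0.5 were set to 0.5.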

Row | Variant | yeast fitness
1 | GUUCCGUUGGCGUAAUGGUAACGCGUCUCCCUCCUAAGGAGGAGACAGCGGGCUCGAGUCCCGUACGGAACG | ≤ 0.5
2 | GUUCCGUUGGCGUAAUGGUAACGCGUCUCCCUCCUAAGGAGGAGACUGCGGGUUCGAGUCCUGUACGAAACG | 0.79
3 | GUUCCGUUGGCGUAAUGGUAACGCGUCUCCCUCCUAAGGAGGAAACUGCGGGUUCGAGUCCCGUACGGAACG | 0.962
4 | GUUCCGUUGGCGUAAUGGUAACGCGUCUCCCUCCUAAGGAGGAGAUUGCGGCUUCGAGUCACGUACGGAACG | ≤ 0.5
5 | GUUCCGUUGGCGUAAUGGUAACGCGUCUCCCUCCUAAGGAGUAGCCUGCGGGUUCGAGUCCCGUACGGCACG | 0.67
6 | GUUCCGUUGGCGUAAUGGUAACGCGUCUCCCUCCUAAGGAGGACGCUGCGGGUUCGAGUCCCGUACGGAACG | 0.723
7 | GUUCCGUUGGCGUAAUGGUAACGCGUCUCCCUCCUAAGGAGGACACUGCGGGUUCGCGUCCCGUACGGAACG | ≤ 0.5
8 | GUUCCGUUGGCGUAAUGGUAACGCGUCUCCCUCCUAAGGAGUAGUCUGCGGGUUCGAGUCCCGUACGGCACG | 0.656
9 | GUUCCGUUGGCGUAAUGGUAACGCGUCUCCCUCCUAAGGAGUAGACUGCGGGUUCGCGUCUCGUUCGGAACG | 0.58
10 | GUUCCGUUGGCGUAAUGGUAACGCGUCUCCCUCCUAAGGAGUAGCCUGCGGGUUCGAGUCCCGUACGGACCG | 0.721
11 | GUUCCGUUGGCGUAAUGGUAACGCGUCUCCCUCCUAAGGAGGAGACUGCGGGUUCGAGUCACGUACAGAACG | ≤ 0.5
12 | GUUCCGUUGGCGUAAUGGUAACGCGUCUCCCUCCUAAGGAGGAGACUACGGGUUCGAGUCGCGUACGGAACG | ≤ 0.5
13 | GUUCCGUUGGCGUAAUGGUAACGCGUCUCCCUCCUAAGGAGGAGACUGGGGGUCCGAGUCCCGUACGGAACG | 0.536
14 | GUUCCGUUGGCGUAAUGGUAACGCGUCUCCCUCCUAAGGAGGAGACUGCCGGUUCGAAUCCCGUACGGCACG | ≤ 0.5
15 | GUUCCGUUGGCGUAAUGGUAACGCGUCUCCCUCCUAAGGAGGAGACUGCCGGUUCGAGUCCCGUACGGAACG | 0.634
16 | GUUCCGUUGGCGUAAUGGUAACGCGUCUCCCUCCUAAGGAGGAGACUGCGGGUUCGAGUCCCCUACGGAACG | 0.69
17 | GUUCCGUUGGCGUAAUGGUAACGCGUCUCCCUCCUAAGGAGGAGACAGCGGGUUCGAGUCCCGUAUGGAACG | 0.567
18 | GUUCCGUUGGCGUAAUGGUAACGCGUCUCCCUCCUAAGGAGUAGCCUGCGGGUUCGAGUCCCGUACGGAACG | 1.17
19 | GUUCCGUUGGCGUAAUGGUAACGCGUCUCCCUCCUAAGGAGUUGACUGCGGGUUCGGGUCCCGUACGGAUCG | 0.574
20 | GUUCCGUUGGCGUAAUGGUAACGCGUCUCCCUCCUAAGGAGGAGACUGCGGGUUCGAGUACAGUACGGAACG | ≤ 0.5
21 | GUUCCGUUGGCGUAAUGGUAACGCGUCUCCCUCCUAAGGAGUCGACUGCGGGUUCGAGUCCCGCACGCAACG | ≤ 0.5
22 | GUUCCGUUGGCGUAAUGGUAACGCGUCUCCCUCCUAAGGAGGAGACUGCGGGUUCGAGUCCUGUACGGAACG | 0.962
23 | GUUCCGUUGGCGUAAUGGUAACGCGUCUCCCUCCUAAGGAGGAGACUGCGGGUUCGAGUCCGGUACGGAACG | 0.848
24 | GUUCCGUUGGCGUAAUGGUAACGCGUCUCCCUCCUAAGGAGGAGACUGCGGGUCCGAGUCCCGUACGGAACG | 0.815
25 | GUUCCGUUGGCGUAAUGGUAACGCGUCUCCCUCCUAAGGAGGAGACUGCGGGUACGAGUCCCGUACGGAACG | 0.612

Row | Variant | yeast fitness
26 | GUUCCGUUGGCGUAAUGGUAACGCGUCUCCCUCCUAAGGAGUGGACUCCGGGAUCGAGUCCCGUACGGAACG | 0.566
27 | GUUCCGUUGGCGUAAUGGUAACGCGUCUCCCUCCUAAGGAGUCGACUGAGGGUUCGAGUCCCGUACGGAACG | ≤ 0.5
28 | GUUCCGUUGGCGUAAUGGUAACGCGUCUCCCUCCUAAGGAGUGGACUGCGGGUUCGAGUCACGUACGGAACG | 0.723
29 | GUUCCGUUGGCGUAAUGGUAACGCGUCUCCCUCCUAAGGAGUUGACUGCGGGUUCGAGUCCCGUACGGAACG | 1.01
30 | GUUCCGUUGGCGUAAUGGUAACGCGUCUCCCUCCUAAGGAGUGGACUGCGGCUUCGAGUACCGUACGGAACG | ≤ 0.5
31 | GUUCCGUUGGCGUAAUGGUAACGCGUCUCCCUCCUAAGGAGUAGACUGCGGGUUCGCGUCCCGUACGGCACG | ≤ 0.5
32 | GUUCCGUUGGCGUAAUGGUAACGCGUCUCCCUCCUAAGGAGUAGACUGCGGGUUCGCGUCUCGUACCGAACG | ≤ 0.5
33 | GUUCCGUUGGCGUAAUGGUAACGCGUCUCCCUCCUAAGGAGGAGACUGCGUGUUCGUGUCCCGUACAGAACG | ≤ 0.5
34 | GUUCCGUUGGCGUAAUGGUAACGCGUCUCCCUCCUAAGGAGUAGUUUGCGGGUUCGAGUCCCGUAAGGAACG | ≤ 0.5
35 | GUUCCGUUGGCGUAAUGGUAACGCGUCUCCCUCCUAAGGAGGAGACUGCGGGUUCGAGUCCCGUAGCGAACG | ≤ 0.5
36 | GUUCCGUUGGCGUAAUGGUAACGCGUCUCCCUCCUAAGGAGGAGACUGCGGCUUCGAGUCCAGUACGGAACG | ≤ 0.5
37 | GUUCCGUUGGCGUAAUGGUAACGCGUCUCCCUCCUAAGGAGUAGACUGCGGGUUCGUGUCCUGUACGGAACG | 0.529
38 | GUUCCGUUGGCGUAAUGGUAACGCGUCUCCCUCCUAAGGAGGAGACGGCGGGUUCGAGUCCCGUACGGAACG | 0.771
39 | GUUCCGUUGGCGUAAUGGUAACGCGUCUCCCUCCUAAGGAGGAGACCGCGGGUUCGAGUCCCGUACGGAACG | 0.959
40 | GUUCCGUUGGCGUAAUGGUAACGCGUCUCCCUCCUAAGGAGUAGUCUGGGGGUUCGAGUCCCGUACGGAACG | 0.526
41 | GUUCCGUUGGCGUAAUGGUAACGCGUCUCCCUCCUAAGGAGGAGACUGCCGGUUCGAGUCCCGUACGGCACG | ≤ 0.5
42 | GUUCCGUUGGCGUAAUGGUAACGCGUCUCCCUCCUAAGGAGGAGACUGUGGGUUCGAGUCCCGUAAGGAACG | ≤ 0.5
43 | GUUCCGUUGGCGUAAUGGUAACGCGUCUCCCUCCUAAGGAGGAGACUGCGGGUUCGAGUCCCGUACAAAACG | ≤ 0.5
44 | GUUCCGUUGGCGUAAUGGUAACGCGUCUCCCUCCUAAGGAGGAGACUGCGGGUCCGAGUCCCGUUCGGAACG | ≤ 0.5
45 | GUUCCGUUGGCGUAAUGGUAACGCGUCUCCCUCCUAAGGAGGAGACUGCGGGUUCGAGGCCCGCAGGGAACG | ≤ 0.5
46 | GUUCCGUUGGCGUAAUGGUAACGCGUCUCCCUCCUAAGGAGGAGACUGCGGGUUAGAGUCCCGUACGGAACG | 0.607
47 | GUUCCGUUGGCGUAAUGGUAACGCGUCUCCCUCCUAAGGAGGAGACUGCGGGUUCGAGUCCCGUAUGGAACG | 0.814
48 | GUUCCGUUGGCGUAAUGGUAACGCGUCUCCCUCCUAAGGAGGAGACUGCGGGUUCGAGUCCCGUAGGGAACG | 0.808
49 | GUUCCGUUGGCGUAAUGGUAACGCGUCUCCCUCCUAAGGAGGAGACUGCGGGUUCAAGUCCCCUACGGAACG | 0.51
50 | GUUCCGUUGGCGUAAUGGUAACGCGUCUCCCUCCUAAGGAGGAGACUGCGGGUUCCAGUCCCGUACGGAACG | 0.595

Row | Variant | yeast fitness
51 | GUUCCGUUGGCGUAAUGGUAACGCGUCUCCCUCCUAAGGAGGAGAAUGCGGGUUCGAGUCCCGUACGAAUCG | 0.568
52 | GUUCCGUUGGCGUAAUGGUAACGCGUCUCCCUCCUAAGGAGGAGACUGCGGCUUCGAGUCCCGUAUGAAACG | ≤ 0.5
53 | GUUCCGUUGGCGUAAUGGUAACGCGUCUCCCUCCUAAGGAGUGGACUGCGGCUUCGAGUCCCGUACGGAACG | ≤ 0.5
54 | GUUCCGUUGGCGUAAUGGUAACGCGUCUCCCUCCUAAGGAGGAGACUGCGGGUUCGACUCCCGUACGGAACG | 0.906
55 | GUUCCGUUGGCGUAAUGGUAACGCGUCUCCCUCCUAAGGAGGAGACUGCGGGUUCGAGUCCCGUACAGAACG | 0.747
56 | GUUCCGUUGGCGUAAUGGUAACGCGUCUCCCUCCUAAGGAGGAGACUGCGGGUUCGAGUCCCGUACCGAACG | 0.947
57 | GUUCCGUUGGCGUAAUGGUAACGCGUCUCCCUCCUAAGGAGGAGACUGCGGGUUCGAGUCCCGUACGUAACG | 0.834
58 | GUUCCGUUGGCGUAAUGGUAACGCGUCUCCCUCCUAAGGAGGAGACUGCGGGUUCGAGUCCCGUACGAAACG | 0.728
59 | GUUCCGUUGGCGUAAUGGUAACGCGUCUCCCUCCUAAGGAGUAGCCUGCGGGUUUGAGUCCCGUACGGCACG | ≤ 0.5
60 | GUUCCGUUGGCGUAAUGGUAACGCGUCUCCCUCCUAAGGAGUAGACUGCGGGUUCGGGUCCAGGAGGGAACG | ≤ 0.5
61 | GUUCCGUUGGCGUAAUGGUAACGCGUCUCCCUCCUAAGGAGGAGACUGCGGCUUCGACUCCCGUACGGAACG | ≤ 0.5
62 | GUUCCGUUGGCGUAAUGGUAACGCGUCUCCCUCCUAAGGAGGAGACUGCGGCUUCGAGUCCCGUACGGAACG | 0.574
63 | GUUCCGUUGGCGUAAUGGUAACGCGUCUCCCUCCUAAGGAGGAGACUGCGGAUUCGAGUCCCGUACGGAACG | 0.648
64 | GUUCCGUUGGCGUAAUGGUAACGCGUCUCCCUCCUAAGGAGUAGACUGCGGGUUCGUGUCGCGUACGGAACG | ≤ 0.5
65 | GUUCCGUUGGCGUAAUGGUAACGCGUCUCCCUCCUAAGGAGGAGACUCCGGGUUCGAGUCCCGUACGGAACG | 0.741
66 | GUUCCGUUGGCGUAAUGGUAACGCGUCUCCCUCCUAAGGAGGAGACUGUGGGUUCGAGUCCCGUACGGAUCG | 0.711
67 | GUUCCGUUGGCGUAAUGGUAACGCGUCUCCCUCCUAAGGAGGAGACUGCGGCUUCGAGUCCCGUUCGGAACG | ≤ 0.5
68 | GUUCCGUUGGCGUAAUGGUAACGCGUCUCCCUCCUAAGGAGGAGACUGCGGGUUCGAGUACCGUACGGAACG | 0.512
69 | GUUCCGUUGGCGUAAUGGUAACGCGUCUCCCUCCUAAGGAGGAGACUACGGGUUCGAGUCCCGUACGCAUCG | ≤ 0.5
70 | GUUCCGUUGGCGUAAUGGUAACGCGUCUCCCUCCUAAGGAGGACACUGCGGGUUCGAGUCCCGUCCGGAACG | 0.563
71 | GUUCCGUUGGCGUAAUGGUAACGCGUCUCCCUCCUAAGGAGGAGACUGCGGGUUCGAGUCCCGUACGGAGCG | 0.693
72 | GUUCCGUUGGCGUAAUGGUAACGCGUCUCCCUCCUAAGGAGGAGACAGCGGGUUUGCGUCCCGUACGGAACG | 0.631
73 | GUUCCGUUGGCGUAAUGGUAACGCGUCUCCCUCCUAAGGAGGAGACUGCGGGUUCGAGUCGCGUAAGGAACG | ≤ 0.5
74 | GUUCCGUUGGCGUAAUGGUAACGCGUCUCCCUCCUAAGGAGGAGACUGCGAGUUCGCGCUCCGUACGGAACG | ≤ 0.5
75 | GUUCCGUUGGCGUAAUGGUAACGCGUCUCCCUCCUAAGGAGGAGACUGCGGGUUCGAGUCCCGUACCGACCG | ≤ 0.5
